The values below come from ChEMBL document CHEMBL4152290, “1H-Benzo[d]imidazoles and 3,4-dihydroquinazolin-4-ones: Design, synthesis and antitubercular activity” (Eur J Med Chem, 2018).

Bounds are passed on as bounds.

A short description of series [1]: Selectivity index, ratio of cytotoxic concentration for human HepG2 cells by MTT assay to MIC for Mycobacterium tuberculosis H37Rv ATCC 27294. The following applies: read-out: Selectivity Index. The class given is toxicity. On the technique in general: Tetrazolium dyes change colour on reduction, which living cells bring about.
Series [2] can be described thus: Stability of the compound in PBS containing 10% DMSO at 25 degC measured after 24 hrs by HPLC analysis. To be noted: buffer. In kind it is physicochemical.
Series [3] can be described thus: Stability of the compound in PBS containing 10% DMSO at 37 degC measured after 6 hrs by HPLC analysis. The class given is physicochemical. To be noted: read-out: Stability.
The nature of series [4]: Cytotoxicity against human HaCaT cells assessed as cell viability at 10 ug/ml after 72 hrs by MTT assay (reference value: 100%). The class given is cell-based. To be noted: read-out: Activity. The method in brief: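 Cells were grown in DMEM with 10% heat-inactivated FBS and penicillin-streptomycin, seeded at 2×10^3/well (HepG2, HaCat) or 1×10^3/well (Vero), then left 24 h. Compound was applied at 10 µg/mL final (2% DMSO) for 72 h at 37 °C, 5% CO2. MTT 1 mg/mL was added for 3 h, formazan dissolved in DMSO, and A595 read. Viability is expressed relative to 2% DMSO wells; mean ± SEM, triplicates, three independent experiments.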

Series [5] can be described thus: Stability of the compound in PBS containing 10% DMSO at 25 degC measured after 48 hrs by HPLC analysis. The following applies: buffer. The class given is physicochemical.
The nature of series [6]: Stability of the compound in PBS containing 10% DMSO at 25 degC measured immediately by HPLC analysis. The class given is physicochemical. The following applies: read-out: Stability.
Series [7] is filed under the species Danio rerio. Kind of series: Toxicity in Zebrafish AB embryos assessed as morphological alteration by measuring effect on ocular distance at 3 to 20 uM measured at 2 to 5 days post fertilization by stereomicroscopic method. In kind it is organism-based. The following applies: in vivo. The method in brief: (§1)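 AB embryos are treated from 2 hpf to 5 dpf at 3.0, 15.0 and 20.0 µM in fish water with 1% DMSO, at 28 °C. Controls are fish water and 1% DMSO. Larvae are photographed under a stereomicroscope (3×) at 2 and 5 dpf, n = 30. Body length (µm), ocular distance (µm) and eye surface area (µm²) are measured from the images.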

A short description of series [8]: Cytotoxicity against human HepG2 cells assessed as cell viability at 10 ug/ml after 72 hrs by neutral red uptake assay (reference value: 100%). In kind it is cell-based. The following applies: read-out: Activity. The method in brief: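 Seeding was 2×10^3/well for HepG2 and HaCat and 1×10^3/well for Vero. After 24 h, cells received 10 µg/mL final (2% DMSO) for 72 h at 37 °C, 5% CO2. They were washed with PBS, given neutral red 25 µg/mL in serum-free medium for 3 h, washed, and extracted 30 min with acetic acid/EtOH/water 1:50:49. A540 was read. Viability is relative to 2% DMSO controls; mean ± SEM, three experiments in triplicate.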

The species entered for series [9] is Danio rerio. Kind of series: Cardiotoxicity in Zebrafish AB embryos assessed as heart beat rate at 3 uM measured at 5 days post fertilization by stereomicroscopic method (reference value: 148.1 to 158.2 bpm). The class given is organism-based. The following applies: in vivo, 120 h.
For series [10], the species on record is Danio rerio. Kind of series: Toxicity in Zebrafish AB embryos assessed as morphological alteration by measuring effect on body length of larvae at 3 to 20 uM measured at 2 to 5 days post fertilization by stereomicroscopic method. In kind it is organism-based. The following applies: in vivo. The method in brief:
as §1

Series [11] can be described thus: Selectivity index, ratio of cytotoxic concentration for human HaCaT cells by neutral red uptake assay to MIC for Mycobacterium tuberculosis H37Rv ATCC 27294. In kind it is toxicity. The following applies: read-out: Selectivity Index.
The species entered for series [12] is Danio rerio. Put plainly: Toxicity in Zebrafish AB embryos assessed as morphological alteration by measuring effect on body length of larvae at 20 uM measured at 2 to 5 days post fertilization by stereomicroscopic method. The class given is organism-based. The following applies: in vivo. The method in brief:
as §1

On to `CC1CCCCC1NC(=O)CSc1nc2ccccc2c(=O)[nH]1` (configuration not stated), for which the selectivity ratio in [1] and in [11] was ≤ 32 throughout. Further, the values for the Stability in series [2] and in series [5] were 138% and 142%, respectively. In addition, the remaining at 6 h in [3] came out at 75%. The viability at 72 h, 10 ug/ml in [4] was determined as 100%; in series [8], 101%. Moreover, in series [6], the remaining at 0 h stood at 100%. Besides, the Activity entry in the series filed under Danio rerio [7] is recorded as “Non-Toxic”; in the series filed under Danio rerio [9] it was 162.6 bpm; in the series filed under Danio rerio [10] it was “Non-Toxic”.
Regarding `O=C(CSc1nc2ccccc2c(=O)[nH]1)NC1CCCCC1`, the selectivity ratio in series [1] and in [11] was ≤ 32 throughout. For the same molecule, the Stability amounted to 109% in series [2] and 126% in [5]. Moreover, the remaining at 6 h in series [3] was found to be 111%. The viability at 72 h, 10 ug/ml in series [4] came out at 100%; in [8], 95%. For the same molecule, in series [6], the remaining at 0 h is 100%. Moreover, the Activity entry in the series filed under Danio rerio [7] is “Non-Toxic”; in the series listed under Danio rerio [9], 162.8 bpm; in the series filed under Danio rerio [10], “Non-Toxic”.
Regarding `O=C(CSc1nc2ccccc2c(=O)[nH]1)NCC1CCCCC1`, the selectivity ratio in series [1] and in series [11] was ≤ 32 in each case. Further, the Stability is 114% in [2] and 125% in series [5]. The remaining at 6 h in [3] came to 109%. The viability at 72 h, 10 ug/ml in series [4] was 98%; in series [8], 97%. Also, the remaining at 0 h in series [6] was 100%. The Activity entry in the series listed under Danio rerio [7] was “Non-Toxic”; in the series listed under Danio rerio [9], 157.8 bpm; in the series listed under Danio rerio [10] it was “Non-Toxic”.
Consider `CC1CCC(NC(=O)CSc2nc3ccccc3c(=O)[nH]2)CC1` (configuration not stated), for which the selectivity ratio in series [1] and in series [11] was ≤ 32 each time. The Stability stood at 111% in [2] and 125% in [5]. The remaining at 6 h in series [3] amounted to 59%. Moreover, the viability at 72 h, 10 ug/ml in [4] is 95%; in [8] it was 96%. Also, in [6], the remaining at 0 h amounted to 100%. In addition, the Activity result in the series listed under Danio rerio [7] is recorded as “Non-Toxic”; in the series filed under Danio rerio [9], 147.7 bpm; in the series listed under Danio rerio [10], “Non-Toxic”.
Consider `CC1CCCC(NC(=O)CSc2nc3ccccc3c(=O)[nH]2)C1` (configuration not stated), for which the selectivity ratio in [1] and in series [11] was ≤ 32 throughout. The results for the Stability in series [2] and in [5] were 100% and 95%, respectively. Moreover, the remaining at 6 h in [3] is 101%. For the same molecule, the viability at 72 h, 10 ug/ml in series [4] amounted to 94%; in [8], 95%. Also, the remaining at 0 h in series [6] worked out at 100%. Further, the results for the Activity entry in the series filed under Danio rerio [7], in the series listed under Danio rerio [9] and in the series listed under Danio rerio [10] were “Non-Toxic”, 157.2 bpm and “Non-Toxic”, respectively.
As to `O=C(CSc1nc2ccccc2c(=O)[nH]1)NC1CCCCCC1`, the selectivity ratio in [1] and in [11] was ≤ 32 in each case. The figures for the Stability in series [2] and in series [5] were 122% and 123%, respectively. In addition, the remaining at 6 h in series [3] came to 67%. The viability at 72 h, 10 ug/ml in [4] was 100%; in [8], 105%. In addition, the remaining at 0 h in series [6] was found to be 100%. The Activity result is reported as “Non-Toxic” in the series filed under Danio rerio [7], 160.1 bpm in the series filed under Danio rerio [9] and “Non-Toxic” in the series listed under Danio rerio [10].
As for `C[C@H]1CC[C@H](NC(=O)CSc2nc3ccccc3c(=O)[nH]2)CC1`, the selectivity ratio in series [1] and in series [11] was ≤ 32 in each case. Also, the Stability in series [2] was 26%; in series [5], 20%. In series [3], the remaining at 6 h was found to be 87%. Also, the viability at 72 h, 10 ug/ml in series [4] and in [8] was 97% each time. Further, the remaining at 0 h in series [6] is 100%. Also, the Activity result was “Non-Toxic” in the series listed under Danio rerio [7], 149.2 bpm in the series filed under Danio rerio [9] and “Toxic” in the series listed under Danio rerio [12].
